Assay results of several laboratories.
Protocols differ between the studies behind these lines.
Medium: plasma
Route: oral

Compound	system	setting	AUC(0-inf)
CC(C)(O)c1ccccc1-c1ccc2[nH]c(/C=C/c3ccc(C(F)(F)F)cc3)nc2c1	male human	5 mg, single dose, fasted	876 ng·h/mL
COc1ccc([C@@H]2CN(C(=O)[C@@H](O)CO)C[C@@]2(C)[C@@H](C)O)cc1OC1CN(c2ccc(C)cn2)C1	human	1.5 mg, single dose, healthy volunteers	524 ng·h/mL
CC(C)n1cc(C#N)c2cc(-n3cc(C(=O)O)cn3)ccc21	human	10 mg, single dose, fasted, healthy volunteers	1770 ng·h/mL
CO[C@H]1CC[C@H](N2C(=O)CNc3ncc(-c4ccc(C(C)(C)O)nc4)nc32)CC1	human	45 mg, patients	1690 ng·h/mL
O=C(Nc1c(Cl)cncc1Cl)c1ccc(OC(F)F)c(OCC2CC2)c1	human	0.25 mg, single dose, fasted	33.8 ng·h/mL
C[C@@]1(c2cc(NC(=O)c3ccc(C#N)cn3)ccc2F)C=CSC(N)=N1	human	90 mg, single dose	8950 ng·h/mL
Cn1cc(-c2ccc(S(=O)(=O)[C@@H]3C[C@@H](C(=O)NC4(C#N)CC4)N(C(=O)C4(C(F)(F)F)CC4)C3)c(C(F)(F)F)c2)cn1	human	3 mg, single dose, fasted, healthy volunteers	229 ng·h/mL
CC(C)(Sc1ccncc1-c1ccc(C#N)c2ccccc12)C(=O)O	male human	20 mg, single dose, fed, healthy volunteers	415 ng·h/mL
CCc1nc2c(C)cc(N3CCN(CC(=O)N4CC(O)C4)CC3)cn2c1N(C)c1nc(-c2ccc(F)cc2)c(C#N)s1	human	300 mg, fed, healthy volunteers	16400 ng·h/mL
